Several values for one entry are separate records, joined by “and”; a condition that tells them apart may be missing. Equal values may be shown once.
Tests used:
HEK-293T = test: Multiplex assay against HEK293T; type: toxicity, cell-based; conditions: human, number of replicates 2
Method in brief: (§1)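 Four dyes were applied at seeding to live cells: Hoechst33342, BioTracker Green Microtubule Cytoskeleton Dye, MitoTracker Red and Annexin V Alexa Fluor 680. Imaging after compound addition used a CQ1 microscope at 37°C and 5% CO2. CellPathfinder machine-learning gating then sorted cells into Hoechst high-intensity objects or normal cells, normal cells into healthy, pyknosed or fragmented nuclei, and pyknosed cells into mitotic or apoptotic, with tubulin, mitochondrial-mass and membrane-permeability phenotypes given as per cents of healthy-nucleus cells.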

Fibroblast = test: Multiplex assay against human fibroblast; type: toxicity, cell-based; conditions: number of replicates 2; method in brief: as §1
[1] = 12 h, 1 µM, compound concentration 1 uM
[2] = 12 h, 10 µM, compound concentration 10 uM
[3] = 24 h, 1 µM, compound concentration 1 uM
[4] = 24 h, 10 µM, compound concentration 10 uM
[5] = 48 h, 1 µM, compound concentration 1 uM
[6] = 48 h, 10 µM, compound concentration 10 uM

## O=S(=O)(c1ccccc1)N(CC(F)(F)F)c1ccc(C(O)(C(F)(F)F)C(F)(F)F)cc1 [T091317]
HEK-293T; [1]
  Population Apoptotic (%): 40% and 48%
  Population Fragmented Nuclei (%): 4% and 3%
  Population Healthy Nuclei (%): 83% and 82%
  Population Hoechst High Intensity Objects (%): 7% and 5%
  Population Membrane Permeable-Phenotype (%): 3% and 4%
  Population Mitochondria Different-Phenotype (%): 15% and 22%
  Population Mitotic Cells (%): 59% and 51%
  Population Normal (%): 92% and 94%
  Population Pyknosed Nuclei (%): 11% and 14%
  Population Tubulin-Different-Phenotype (%): 56%
  Total Cell Count: 740 and 522
HEK-293T; [2]
  Population Apoptotic (%): 57% and 54%
  Population Fragmented Nuclei (%): 3% and 5%
  Population Healthy Nuclei (%): 83% and 81%
  Population Hoechst High Intensity Objects (%): 10% and 15%
  Population Membrane Permeable-Phenotype (%): 4% and 3%
  Population Mitochondria Different-Phenotype (%): 49% and 42%
  Population Mitotic Cells (%): 42% and 45%
  Population Normal (%): 89% and 84%
  Population Pyknosed Nuclei (%): 12%
  Population Tubulin-Different-Phenotype (%): 86% and 81%
  Total Cell Count: 426 and 429
HEK-293T; [3]
  Population Apoptotic (%): 39% and 56%
  Population Fragmented Nuclei (%): 8% and 4%
  Population Healthy Nuclei (%): 83% and 85%
  Population Hoechst High Intensity Objects (%): 8% and 7%
  Population Membrane Permeable-Phenotype (%): 4%
  Population Mitochondria Different-Phenotype (%): 5% and 8%
  Population Mitotic Cells (%): 60% and 43%
  Population Normal (%): 91% and 92%
  Population Pyknosed Nuclei (%): 8% and 10%
  Population Tubulin-Different-Phenotype (%): 36% and 38%
  Total Cell Count: 1214 and 697
HEK-293T; [4]
  Population Apoptotic (%): 44% and 68%
  Population Fragmented Nuclei (%): 2% and 7%
  Population Healthy Nuclei (%): 84% and 79%
  Population Hoechst High Intensity Objects (%): 9% and 18%
  Population Membrane Permeable-Phenotype (%): 4% and 3%
  Population Mitochondria Different-Phenotype (%): 53% and 59%
  Population Mitotic Cells (%): 55% and 31%
  Population Normal (%): 90% and 81%
  Population Pyknosed Nuclei (%): 12% and 13%
  Population Tubulin-Different-Phenotype (%): 87% and 86%
  Total Cell Count: 385 and 376
HEK-293T; [5]
  Population Fragmented Nuclei (%): 15% and 8%
  Population Healthy Nuclei (%): 80% and 87%
  Population Hoechst High Intensity Objects (%): 10% and 9%
  Population Membrane Permeable-Phenotype (%): 6% and 3%
  Population Mitochondria Different-Phenotype (%): 0% and 2%
  Population Mitotic Cells (%): 90% and 68%
  Population Normal (%): 89% and 90%
  Population Pyknosed Nuclei (%): 3%
  Population Tubulin-Different-Phenotype (%): 19% and 22%
  Total Cell Count: 2956 and 1428
HEK-293T; [6]
  Population Apoptotic (%): 67% and 74%
  Population Fragmented Nuclei (%): 7% and 14%
  Population Healthy Nuclei (%): 78% and 66%
  Population Hoechst High Intensity Objects (%): 14% and 24%
  Population Membrane Permeable-Phenotype (%): 4%
  Population Mitochondria Different-Phenotype (%): 66% and 58%
  Population Mitotic Cells (%): 32% and 25%
  Population Normal (%): 85% and 75%
  Population Pyknosed Nuclei (%): 14% and 19%
  Population Tubulin-Different-Phenotype (%): 94% and 82%
  Total Cell Count: 296 and 264
Fibroblast; [1]
  Population Apoptotic (%): 45% and 27%
  Population Fragmented Nuclei (%): 13% and 11%
  Population Healthy Nuclei (%): 60% and 68%
  Population Hoechst High Intensity Objects (%): 0%
  Population Membrane Permeable-Phenotype (%): 8% and 10%
  Population Mitochondria Different-Phenotype (%): 1%
  Population Mitotic Cells (%): 54% and 72%
  Population Normal (%): 100%
  Population Pyknosed Nuclei (%): 25% and 20%
  Population Tubulin-Different-Phenotype (%): 28% and 21%
  Total Cell Count: 135 and 214
Fibroblast; [2]
  Population Apoptotic (%): 33% and 30%
  Population Fragmented Nuclei (%): 14% and 12%
  Population Healthy Nuclei (%): 58% and 67%
  Population Hoechst High Intensity Objects (%): 0%
  Population Membrane Permeable-Phenotype (%): 6% and 8%
  Population Mitochondria Different-Phenotype (%): 1% and 4%
  Population Mitotic Cells (%): 66% and 69%
  Population Normal (%): 99% and 100%
  Population Pyknosed Nuclei (%): 28% and 19%
  Population Tubulin-Different-Phenotype (%): 40% and 34%
  Total Cell Count: 151 and 132
Fibroblast; [3]
  Population Apoptotic (%): 50% and 52%
  Population Fragmented Nuclei (%): 15% and 10%
  Population Healthy Nuclei (%): 54% and 57%
  Population Hoechst High Intensity Objects (%): 0%
